Reference: ChEMBL document CHEMBL3414544, “PAINS in the assay: chemical mechanisms of assay interference and promiscuous enzymatic inhibition observed during a sulfhydryl-scavenging HTS” (J Med Chem, 2015)
Calls of active or inactive are those of the source.

Tests used:
[1] = Fluorescence quenching in HTS buffer assessed as fluorescence signal reduction at 10 uM after 10 mins; format: physicochemical
[2] = biological target: T1, Histone acetyltransferase RTT109 (Saccharomyces cerevisiae (strain ATCC 204508 / S288c) (Baker's yeast)) (UniProt Q07794); assay: Inhibition of Vps75-stimulated recombinant Saccharomyces cerevisiae histone acetyltransferase Rtt109 assessed as H3K27 acetylated product at […] after 45 mins by Slot bolt inhibiton assay
T1 sequence (whole entry): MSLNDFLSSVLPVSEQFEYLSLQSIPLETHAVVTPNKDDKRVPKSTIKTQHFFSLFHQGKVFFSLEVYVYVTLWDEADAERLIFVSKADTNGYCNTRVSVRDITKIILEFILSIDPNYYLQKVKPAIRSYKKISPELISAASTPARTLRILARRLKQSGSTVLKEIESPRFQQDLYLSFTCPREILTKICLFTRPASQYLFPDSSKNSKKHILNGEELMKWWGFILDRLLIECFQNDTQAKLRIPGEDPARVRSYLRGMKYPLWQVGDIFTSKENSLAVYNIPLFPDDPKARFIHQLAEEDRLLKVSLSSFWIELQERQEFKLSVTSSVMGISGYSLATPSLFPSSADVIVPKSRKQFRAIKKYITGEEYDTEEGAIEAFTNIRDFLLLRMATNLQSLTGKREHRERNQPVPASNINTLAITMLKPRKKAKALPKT

[3] = Fluorescence quenching in HTS buffer with 20 uM 7-diethylamino-3-(4'-maleimidyl-phenyl)-4-methylcoumarin assessed as fluorescence signal reduction at 10 uM after 10 mins; format: physicochemical
[4] = Fluorescence quenching assessed as fluorescence signal reduction at 10 uM after 10 mins; format: physicochemical
How it was run: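 CPM (20 μM final) and CoA (5 μM final) reacted to completion in assay buffer (stable plateau, usually ~5 min); adduct solution added to wells preplated with compound; shaken 5 min, equilibrated 5 min at room temperature; fluorescence intensity read as percent signal reduction versus DMSO controls. Flagged as quencher at >20% signal reduction at 10 μM final compound.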

[5] = Fluorescence quenching in HTS buffer with […] CoA assessed as fluorescence signal reduction at 10 uM after 10 mins; format: physicochemical
[6] = biological target: T2, Histone acetyltransferase RTT109 (Saccharomyces cerevisiae (strain ATCC 204508 / S288c) (Baker's yeast), UniProt Q07794); assay: Inhibition of Vps75-stimulated recombinant Saccharomyces cerevisiae histone acetyltransferase Rtt109 using Asf1-dH3-H4 as substrate assessed as coenzyme A production after 45 mins by CPM based HTS assay; settings: read-out: IC50
T2 sequence (Q07794 whole entry): T1 sequence (whole entry)
How it was run: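 Recombinant Rtt109–Vps75 at 50 nM, with Asf1–dH3–H4 as substrate and acetyl-CoA as acetyl donor. Buffer contained freshly prepared 0.01% Triton X-100. The CoA product was detected by fluorescence of its CPM adduct. Plates had Z′ ≥0.5. IC50 came from a four-parameter variable-slope fit.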

[7] = biological target: T1, Histone acetyltransferase RTT109 (Saccharomyces cerevisiae (strain ATCC 204508 / S288c) (Baker's yeast)); assay: Inhibition of Vps75-stimulated recombinant Saccharomyces cerevisiae histone acetyltransferase Rtt109 assessed as H3K56 acetylated product at […] after 45 mins by Slot bolt inhibiton assay

Structure (SMILES) | Activity [1] | Activity [2] | Activity [3] | Activity [4] | Activity [5] | IC50 [6] [µM] | Activity [7]
O=[N+]([O-])c1cccc(S(=O)(=O)Nc2cc(Br)c(O)c3ccccc23)c1 | Not Active | Active | Not Active | Not Active | Not Active | 5.4 | Active
O=C(O)CSc1cc(Cl)c2nonc2c1[N+](=O)[O-] | Not Active | Active | Not Active | Not Active | Not Active | 17 | Active
Cc1ccc(Sc2cc(NS(=O)(=O)c3ccc(Cl)cc3)c3ccccc3c2O)cc1 | Not Active | inactive | Not Active | Not Active | Not Active | 2.9 | Active
COc1ccc(-c2nnc(Sc3ccc([N+](=O)[O-])c4nonc34)o2)cc1 | Not Active | Active | Not Active | Not Active | Not Active | 0.96 | Active
O=S(=O)(Nc1cc(SCc2ccco2)c(O)c2ccccc12)c1ccccc1 | Not Active | Active | Not Active | Not Active | Not Active | 2.1 | Active
O=[N+]([O-])c1ccccc1-c1nnc(SC2=CS(=O)(=O)c3ccccc32)o1 | Not Active | Active | Not Active | Not Active | Not Active | 5.7 | Active
O=[N+]([O-])c1ccc(Sc2nnnn2-c2ccccc2)c2nonc12 | Not Active | Active | Not Active | Not Active | Not Active | 0.45 | Active
O=S(=O)(Nc1cc(Br)c(O)c2ccccc12)c1ccc(F)cc1 | Not Active | Active | Not Active | Not Active | Not Active | 4.4 | Active
Cc1ccc(N2C(=O)CC(Sc3nnc(-c4ccccc4O)o3)C2=O)cc1 (stereo unspecified) | Not Active | Active | Not Active | Not Active | Not Active | 50 | Active
O=S(=O)(Nc1cc(Sc2nc[nH]n2)c(O)c2ccccc12)c1ccc(Cl)cc1 | Not Active | Active | Not Active | Not Active | Not Active | 1.4 | inactive
O=C1C=CC(=O)N1c1ccc2ccccc2c1 | Not Active | Active | Not Active | Not Active | Not Active | 3.6 | Active
CC(C)c1ccc(S(=O)(=O)Nc2ccc(O)c(Sc3nc[nH]n3)c2)cc1 | Not Active | inactive | Not Active | Not Active | Not Active | 200 | inactive
Cc1ccc(S(=O)(=O)Nc2cc(Sc3nnnn3-c3ccccc3)c(O)c3ccccc23)cc1 | Not Active | Active | Not Active | Not Active | Not Active | 8.6 | Active
O=[N+]([O-])c1ccc(Sc2nnc[nH]2)c2nsnc12 | Not Active | Active | Not Active | Not Active | Not Active | 1.7 | Active
O=C1C=CC(=O)N1c1ccccc1 | Not Active | Active | Not Active | Not Active | Not Active | 7.6 | Active
O=C1C=CC(=O)N1c1cc(Cl)cc(Cl)c1 | Not Active | Active | Not Active | Not Active | Not Active | 3.1 | Active
COc1ccc(Cc2nnc(SC3=CS(=O)(=O)c4ccccc43)o2)cc1 | Not Active | Active | Not Active | Not Active | Not Active | 7.1 | Active
[O-][Cl+3]([O-])([O-])[O-].c1ccc(-c2nc(N(c3ccccc3)c3ccccc3)s[n+]2-c2ccccc2)cc1 | Not Active | Active | Not Active | Not Active | Not Active | 3.5 | Active
[Br-].c1ccc(CNc2nc(-c3ccccc3)[n+](-c3ccccc3)s2)cc1 | Not Active | Active | Not Active | Not Active | Not Active | 2.4 | Active
Nc1ncnc2[nH]c(Sc3c([N+](=O)[O-])cc(Br)c4nsnc34)nc12 | Not Active | Active | Not Active | Not Active | Not Active | 3.2 | Active
Cn1c(CN2CCOCC2)nnc1Sc1ccc([N+](=O)[O-])c2nonc12 | Not Active | Active | Not Active | Not Active | Not Active | 1.8 | Active
CN(C)c1nc(-c2ccccc2)[n+](C)s1.[O-][Cl+3]([O-])([O-])[O-] | Not Active | Active | Not Active | Not Active | Not Active | 5.3 | Active
Cc1ccc(N2C(=O)C=CC2=O)cc1 | Not Active | Active | Not Active | Not Active | Not Active | 6 | Active
O=[N+]([O-])c1ccc2nonc2c1Sc1nc2ccccc2[nH]1 | Not Active | Active | Not Active | Not Active | Not Active | 3.4 | Active
O=[N+]([O-])c1ccc(Sc2nnc(-c3ccccc3)o2)c2nonc12 | Not Active | Active | Not Active | Not Active | Not Active | 1.1 | Active
O=S(=O)(C[n+]1sc(N(c2ccccc2)c2ccccc2)nc1-c1ccccc1)c1ccccc1.[Br-] | Not Active | inactive | Not Active | Not Active | Not Active | 50 | inactive
COc1ccc(N2C(=O)CC(Sc3n[nH]c(-c4ccccc4)n3)C2=O)cc1 (stereo unspecified) | Not Active | Active | Not Active | Not Active | Not Active | 21 | Active
COc1ccc(N2C(=O)C=CC2=O)cc1 | Not Active | Active | Not Active | Not Active | Not Active | 9.2 | Active
